Measurements published in paper PMC5829012 (Biochemistry, 2018).
“Also recorded” adds a separate entry of the source. Like-named read-outs stand apart in the source and are kept apart here.

What was measured:
[1] = molecular target: T1, Aβ42-fibrinogen interaction (Homo sapiens, UniProt P05067); assay: AlphaLISA of the Aβ42-fibrinogen interaction; format: binding; conditions: triplicate
Method in brief: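 Test compound (0.1–100 μM) incubated 30 min at RT with 10 nM biotinylated Aβ42 and 1 nM fibrinogen in 25 mM Tris-HCl pH 7.4, 150 mM NaCl, 0.05% Tween-20, 0.1% BSA. Anti-fibrinogen antibody, 20 μg/ml streptavidin donor and protein A acceptor beads added for 90 min at RT. Triplicate runs; IC50 from sigmoidal dose-response fit with 95% CI.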

Aβ aggregation = conditions: cited from earlier work
[2] = molecular target: T1, Aβ42-fibrinogen interaction; conditions: positive control; cited from earlier work
AD mouse models = conditions: cited from earlier work
Aβ42 aggregation = Aβ42 aggregation (Homo sapiens, UniProt P05067); assay: Aβ42 aggregation kinetics by ThT fluorescence; format: biochemical; conditions: Aβ42 12.5 μM; compound 48 μM; 37°C, 26 hrs
Method in brief: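 HFIP-monomerized Aβ42 was dissolved in DMSO by sonication, diluted in 20 mM HEPES pH 7.4/140 mM NaCl, spun 10 min at 4°C and kept on ice for ≤30 min. Wells were DMSO-matched; buffer ± compound served as controls. ThT was 33 μM final; plates shaken at 25 rpm, 37°C. Fluorescence (ex 440/em 480 nm) was read hourly. Triplicate.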

[3] = tested on: fibrin clot formation from fibrinogen with or without Aβ42 oligomers; assay: In vitro clotting; format: biochemical, human; conditions: compound 20 μM; fibrinogen 1.5 μM; thrombin; 450 nm
Method in brief: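 Purified human fibrinogen (1.5 μM) was preincubated with test compound (20 μM) or 0.4% DMSO vehicle, with or without Aβ42 oligomers (3 μM). Oligomers were made from HFIP-monomerized films: sonicated in DMSO, agitated overnight at 4°C, spun at 20,000 x g, and quantified by BCA. Clotting was started with thrombin (0.5 U/mL) and CaCl₂ (5 mM) in 20 mM HEPES pH 7.4, 137 mM NaCl at RT. A450 turbidity was followed over time, in triplicate.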

Aβ42 = conditions: surface plasmon resonance; cited from earlier work
[4] = tested on: Aβ42-induced activation of the FXII-mediated contact system; assay: Kallikrein activity assay; format: biochemical, human; conditions: DXS 0.1 μg/ml
Method in brief: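 Aβ42 oligomers (overnight 4°C in HEPES buffer, 1 μM final) ± test compound (40 μM) shaken 30 min at RT in 20 mM HEPES pH 7.4/140 mM NaCl. Human FXII and plasma prekallikrein added (10 nM each), then S-2302 (0.67 mM final). A405 read at RT; rate over 30 min as mU/min. DXS 0.1 µg/ml ± test compound as positive control; triplicate.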

[5] = read-out: AlphaLISA (IC50), known Aβ aggregation inhibitors (Table 1), 10 nM biotinylated Aβ42, 1 nM fibrinogen

T1 sequence (P05067 672-713 limits assumed): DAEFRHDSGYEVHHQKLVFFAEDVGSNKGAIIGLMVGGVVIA
Sequence of Aβ42 aggregation (P05067 672-713 limits assumed): as above

Molecule: O=C1NC(=O)c2cc(Nc3ccccc3)c(Nc3ccccc3)cc21 [4,5-Dianilino Pthalimide (DAPH), 4,5-Dianilino Pthalimide]
- IC50 [1, 5]: 43.2 µM

Molecule: Oc1cccc(Nc2ccc(Nc3cccc(O)c3)nn2)c1 [RS-0406]
- inhibition of Aβ aggregation and its toxicity (Aβ aggregation): strongly inhibit
- IC50 [1, 5]: > 100 µM

Molecule: CN(C)CCN(Cc1ccccc1)C(=O)c1cc(-c2ccc(F)cc2)n2nc(C(C)(C)C)cc2n1 [RU-505]
- inhibition of the Aβ42-fibrinogen interaction [2]: known inhibitor of the Aβ42-fibrinogen interaction
- cognitive impairment (AD mouse models): lessened the severity
- cortical inflammation (AD mouse models): reduced
- vascular Aβ deposition (AD mouse models): reduced

Molecule: CN(C)c1cccc(Oc2cnc(Nc3cccc(O)c3)nc2)c1 [SEN1269]
- Aβ42 aggregation (ThT fluorescence) (Aβ42 aggregation): effectively inhibited Aβ42 aggregation
- turbidity of the normal fibrin clot formed in the absence of Aβ42 [3]: further decreased the turbidity
- inhibition of Aβ aggregation / β-pleated sheet assembly and toxicity (Aβ aggregation): potent Aβ aggregation inhibitor; also recorded: block
- IC50 ([1]; RHS analogs of SEN1269 (Table 2), AlphaLISA): 17.8 µM
- IC50 [1, 5]: 17.8 µM
- binding to Aβ42 (Aβ42): binds to Aβ42; also recorded: shown to bind Aβ42

Molecule: Dextran sulfate
- kallikrein activity (positive control) [4]: high kallikrein activity

Molecule: Tanshinone
- inhibition of Aβ aggregation and its toxicity (Aβ aggregation): strongly inhibit
- IC50 [1, 5]: > 100 µM
